One data set deals with BMDMs. In words: Flow cytometry of M2 markers in BMDMs incubated with IL-4 and UPNs. To be noted: for effect of inhibitor on UPN-induced CD206 expression: flow cytometry, IL-4 and UPN induced macrophages. The format is cell-based, mouse. The method, boiled down: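 Bone marrow cells from C57BL/6J mice were red-cell-lysed and grown as BMDMs at 37 °C and 5% CO2 in M-CSF medium (40 ng/ml). Medium was replenished on days 2 and 3 and renewed on day 5. Groups were untreated, IL-4, test nanofibers, and IL-4 plus test nanofibers. STAT6-IN-1 (p-STAT6 inhibitor) was applied with IL-4 plus nanofibers. CD163 and CD206 were quantified by flow cytometry; mean ± SD, n = 3.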

The subject of a further data set is p-STAT6. In words: p-STAT6 immunofluorescence in M2-type macrophages. The format is cell-based, mouse. As to conditions: 24 h; semiquantitative; Ctrl group 1.7%; Fig. 4E.
Another data set relates to BMSCs. In words: Transwell migration of BMSCs in coculture. The format is cell-based, mouse. The essentials:
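BMSCs were obtained from 4-week-old SPF C57BL/6J mouse bone marrow, red-cell-lysed at 4 °C for 10 min, and cultured at 37 °C and 5% CO2. They were then cocultured with macrophages given no treatment, IL-4, or IL-4 plus test nanofibers. BMSC migration was assessed at 0, 24 and 48 h and expressed as percentage of migrating cells; mean ± SD, n = 3.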

The subject of the next data set is bone defects in mice. The experiment in a line: Gene transcript sequencing of bone defects in mice treated with UPs. The format is in vivo, mouse. To be noted: mice treated with UPs for 14 days (tail vein injection); Fig. 3A.
For data set [1], the system named is macrophages. The experiment in a line: TEM of macrophage mitochondria. The format is cell-based, mouse. To be noted: Ctrl group nearly 20%, Fig. 2J. The essentials: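 Macrophages derived from mouse bone marrow in M-CSF medium (40 ng/ml), refreshed on days 2, 3 and 5, then induced with peptide or nanofibers. Imaged by transmission electron microscopy. Expanded mitochondria scored as a fraction of total mitochondria. Mean ± SD, n = 3.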

In data set [2] the test system is macrophages. In words: Microscopic observation of macrophage state with UP and UPN. The format is cell-based, mouse. As to conditions: 800 μg/ml, 0, 48 and 72 h; Figure S7 A-C. The essentials:
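Peptide and nanofiber preparations pre-incubated 6 h. Cells then cultured with them for 0, 48 and 72 h. Cell activity state checked by light microscopy alongside a CCK-8 proliferation read (100 μl per 2 ml medium, 2 h, absorbance 450 nm).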

For `O=C(Nc1ccccc1)c1cc([N+](=O)[O-])ccc1Cl` [GW9662], the “effect of inhibitor on UPN-induced CD206 expression” value in the data set on BMDMs is reported as “inhibited UPN-induced expression of the M2 type macrophage marker CD206”.

Regarding `C/C(=C\C(=O)N[C@H](C(=O)N1CCC[C@H]1C(=O)N(c1ccccc1)c1ccc(I)cc1)C(C)(C)C)c1ccc(OP(=O)(O)O)cc1` [STAT6-IN-1], the “effect of inhibitor on UPN-induced CD206 expression” value in the data set on BMDMs is “inhibited UPN-induced expression of the M2-type macrophage marker CD206”.

In the data set on p-STAT6, “IL-4: interleukin-4, used to induce M2-type macrophages” yielded a p-STAT6 fluorescence intensity of 7.8%. In the data set with BMDMs (BMDMs, flow cytometry quantification, n = 3, Ctrl nearly 17.2%, Fig. 3L), the “expression of CD163” value is 50.3%. Further, the “expression of CD206” value in the data set on BMDMs (BMDMs, flow cytometry quantification, n = 3, Ctrl nearly 18.1%, Fig. 3M) was determined as 40.9%. Besides, the “percentage of migrating cells at 24 h” value with BMSCs (24 h, control group nearly 2%, Fig. 5I) was determined as 7.2%. Besides, the “number of migrating cells at 48 h” value in the data set with BMSCs (48 h, control group 4.8%, Fig. 5J) is listed as 13.7%.

As for Ser-Glu-Ser-Ser-Glu [UP], in the data set with bone defects in mice, the “expression of Arg1 and CD163 in bone defects” value is “marked increase in the expression of Arg1 and CD163”. For the same molecule, in the data set with macrophages [1], the “percentage of swollen mitochondria” value worked out at 38%. The “active status of macrophages under the microscope” value in the data set with macrophages [2] is on record as “not significantly toxic”.

(Values after paper PMC10450354 (Bioactive Materials, 2023).)
